Source: ChEMBL document CHEMBL1151697, “Synthesis and structure-activity relationships for biphenyl H3 receptor antagonists with moderate anti-cholinesterase activity” (Bioorg Med Chem, 2008)
Calls of active or inactive are those of the source. The rule behind the calls is not given here.

Columns and labels:
Histamine H3 receptor [1] = target: T1, Histamine H3 receptor (Homo sapiens, UniProt Q9Y5N1); assay: Antagonist activity at human histamine H3 receptor expressed in SK-N-MC cells by CRE-mediated beta-galactosidase reporter gene assay administered 10 mins before (R)-alpha-methylhistamine challenge after 6 hrs; assay type: functional, cell-based
T1 sequence (Q9Y5N1 whole entry): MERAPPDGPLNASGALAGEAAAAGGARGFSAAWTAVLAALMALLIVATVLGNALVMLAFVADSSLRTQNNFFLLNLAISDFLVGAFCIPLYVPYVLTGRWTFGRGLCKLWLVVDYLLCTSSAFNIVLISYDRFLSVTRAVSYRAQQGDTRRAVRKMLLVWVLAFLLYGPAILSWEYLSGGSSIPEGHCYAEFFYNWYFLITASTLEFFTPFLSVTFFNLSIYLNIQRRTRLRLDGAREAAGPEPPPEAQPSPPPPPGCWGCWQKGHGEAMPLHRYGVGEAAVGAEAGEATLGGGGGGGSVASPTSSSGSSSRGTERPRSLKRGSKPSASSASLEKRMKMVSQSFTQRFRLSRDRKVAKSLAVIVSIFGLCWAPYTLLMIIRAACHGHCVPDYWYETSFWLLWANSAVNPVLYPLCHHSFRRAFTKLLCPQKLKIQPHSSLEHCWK
Summary of the method: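 SK-N-MC cells stably carrying human H3 and a β-galactosidase reporter. Compound added to medium, forskolin 5 min later, then (R)-α-methylhistamine 10 min after compound; 6 h at 37 °C. Cells lysed in phosphate assay buffer (pH 8) with 0.5% Triton and 40 mM β-mercaptoethanol; β-galactosidase read at 570 nm. Means of 4–6 experiments.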

Histamine H3 receptor [2] = target: T1, Histamine H3 receptor; assay: Displacement of [3H]RAMHA from human histamine H3 receptor expressed in SK-N-MC cells; assay type: cell-based
Summary of the method: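 SK-N-MC membranes bearing human H3 incubated 60 min at room temperature with 0.5 nM [3H]-(R)-α-methylhistamine and competitor (0.01 nM to 10 µM). Rapid filtration, two washes in ice-cold 50 mM Tris–HCl/5 mM EDTA. Nonspecific binding with 10 µM histamine. pKi via Cheng–Prusoff; means of 4–6 experiments.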

Histamine H3 receptor [3] = target: Histamine H3 receptor (Rattus norvegicus, UniProt Q9QYN8); assay: Displacement of [3H]RAMHA from histamine H3 receptor in Wistar rat brain membrane; assay type: cell membranes
Chain of Histamine H3 receptor (Rattus norvegicus, UniProt Q9QYN8) (Q9QYN8 whole entry): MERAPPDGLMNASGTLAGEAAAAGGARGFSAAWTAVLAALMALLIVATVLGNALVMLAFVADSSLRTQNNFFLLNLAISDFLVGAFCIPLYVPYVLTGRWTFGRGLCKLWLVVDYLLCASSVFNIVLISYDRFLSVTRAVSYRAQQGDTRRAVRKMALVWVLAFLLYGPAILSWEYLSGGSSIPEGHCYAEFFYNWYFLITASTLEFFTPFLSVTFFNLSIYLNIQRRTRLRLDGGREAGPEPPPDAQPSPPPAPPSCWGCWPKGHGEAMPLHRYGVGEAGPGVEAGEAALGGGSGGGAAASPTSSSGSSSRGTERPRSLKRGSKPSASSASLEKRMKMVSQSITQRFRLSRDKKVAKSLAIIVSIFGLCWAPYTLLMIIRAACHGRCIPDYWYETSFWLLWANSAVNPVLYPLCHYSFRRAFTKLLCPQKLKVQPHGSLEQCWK
Summary of the method: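 Membranes from male Wistar rat brain (150–200 g) incubated 45 min with 0.5 nM [3H]RAMHA and compound (0.03 nM to 10 µM) in 50 mM Tris–HCl pH 7.4, 50 mM NaCl, 0.5 mM EDTA. Vacuum filtration, two ice-cold buffer rinses. Nonspecific binding set with 10 µM thioperamide. pKi by Cheng–Prusoff.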

SK-N-MC [4] = assay: Cytotoxicity against human SK-N-MC cells at 1 uM after 6 hrs by MTT test; assay type: functional, cell-based
Summary of the method: (§1)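 MTT viability test: SK-N-MC cells held 6 h with compound (1–10 µM) or vehicle. MTT (5 mg/ml stock) added for 3 h, cells washed in PBS, formazan dissolved in 0.1 N HCl in isopropanol, absorbance read at 570 nm. Viability given relative to control.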

SK-N-MC [5] = assay: Cytotoxicity against human SK-N-MC cells at 10 uM after 6 hrs by MTT test; assay type: functional, cell-based; summary of the method: as §1
[6] = target: T2, Acetylcholinesterase (Rattus norvegicus) (UniProt P37136); assay: Inhibition of acetylcholinesterase in Wistar rat brain homogenate at upto 1 to 100 uM by Ellman's method; assay type: tissue-based
T2 sequence (whole entry): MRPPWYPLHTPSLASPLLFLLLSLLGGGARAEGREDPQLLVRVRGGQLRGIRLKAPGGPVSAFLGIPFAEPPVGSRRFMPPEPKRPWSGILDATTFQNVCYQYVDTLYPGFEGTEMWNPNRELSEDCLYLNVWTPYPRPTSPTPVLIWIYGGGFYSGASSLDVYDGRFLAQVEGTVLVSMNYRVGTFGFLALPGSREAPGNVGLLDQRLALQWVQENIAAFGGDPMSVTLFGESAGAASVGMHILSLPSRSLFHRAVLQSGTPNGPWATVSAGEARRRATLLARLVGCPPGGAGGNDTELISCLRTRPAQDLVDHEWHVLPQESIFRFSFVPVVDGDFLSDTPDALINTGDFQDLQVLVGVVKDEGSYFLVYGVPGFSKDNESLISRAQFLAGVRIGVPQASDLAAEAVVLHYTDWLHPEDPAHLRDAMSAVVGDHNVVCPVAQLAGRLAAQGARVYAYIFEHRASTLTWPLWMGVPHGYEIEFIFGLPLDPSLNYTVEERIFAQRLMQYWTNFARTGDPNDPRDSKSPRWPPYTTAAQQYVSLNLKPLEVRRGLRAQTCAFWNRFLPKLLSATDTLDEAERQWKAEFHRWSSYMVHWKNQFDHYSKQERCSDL
Summary of the method: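 Male Wistar rat (150–200 g) brain homogenate in 0.1 M phosphate buffer (pH 8.0) with DTNB (5 mM) and compound at 1–100 µM. Reaction started at 37 °C by adding acetylthiocholine (75 mM solution) and stopped after 15 min with 4% formalin. 5-Thio-2-nitrobenzoate absorbance at 412 nm. Percent inhibition versus control; reported as pIC50.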

Acetylcholinesterase = target: T3, Acetylcholinesterase (Rattus norvegicus, UniProt P37136); assay: Inhibition of acetylcholinesterase in Wistar rat brain homogenate by Ellman's method; assay type: tissue-based
T3 sequence (P37136 whole entry): T2 sequence (whole entry)

[7] = target: Histamine H2 receptor (Cavia porcellus) (UniProt P47747); assay: Antagonist activity at histamine H2 receptor in guinea pig atrium assessed as changes in rate of spontaneous beat at upto 1 uM; assay type: functional, tissue-based; conditions: Cardiac atrium
Chain of Histamine H2 receptor (Cavia porcellus) (P47747 whole entry): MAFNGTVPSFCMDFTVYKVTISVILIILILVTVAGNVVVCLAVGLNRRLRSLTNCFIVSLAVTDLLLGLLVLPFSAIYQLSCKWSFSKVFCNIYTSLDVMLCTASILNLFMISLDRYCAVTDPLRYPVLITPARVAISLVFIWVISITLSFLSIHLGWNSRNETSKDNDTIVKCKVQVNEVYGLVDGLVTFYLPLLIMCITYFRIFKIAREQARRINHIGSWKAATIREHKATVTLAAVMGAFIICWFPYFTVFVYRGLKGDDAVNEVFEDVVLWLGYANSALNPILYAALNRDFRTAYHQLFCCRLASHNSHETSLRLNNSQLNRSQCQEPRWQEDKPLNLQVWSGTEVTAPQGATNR
Summary of the method: (§2)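 Guinea-pig atria (H2) in Ringer–Locke at 31 °C (mM: NaCl 154.0, KCl 5.6, CaCl2 1.08, NaHCO3 5.95, glucose 11.1), gassed 95% O2–5% CO2. Spontaneous beating rate recorded by cardiotachograph. Cumulative dimaprit curves (0.1–100 µM) run without and with compound up to 10 µM. Affinity given as pKB by Furchgott, or as pD2′ by Van Rossum if non-surmountable.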

[8] = target: Histamine H1 receptor (Cavia porcellus) (UniProt P31389); assay: Antagonist activity at histamine H1 receptor in guinea pig terminal ileum at upto 10 uM; assay type: functional, tissue-based
Chain of Histamine H1 receptor (Cavia porcellus) (P31389 whole entry): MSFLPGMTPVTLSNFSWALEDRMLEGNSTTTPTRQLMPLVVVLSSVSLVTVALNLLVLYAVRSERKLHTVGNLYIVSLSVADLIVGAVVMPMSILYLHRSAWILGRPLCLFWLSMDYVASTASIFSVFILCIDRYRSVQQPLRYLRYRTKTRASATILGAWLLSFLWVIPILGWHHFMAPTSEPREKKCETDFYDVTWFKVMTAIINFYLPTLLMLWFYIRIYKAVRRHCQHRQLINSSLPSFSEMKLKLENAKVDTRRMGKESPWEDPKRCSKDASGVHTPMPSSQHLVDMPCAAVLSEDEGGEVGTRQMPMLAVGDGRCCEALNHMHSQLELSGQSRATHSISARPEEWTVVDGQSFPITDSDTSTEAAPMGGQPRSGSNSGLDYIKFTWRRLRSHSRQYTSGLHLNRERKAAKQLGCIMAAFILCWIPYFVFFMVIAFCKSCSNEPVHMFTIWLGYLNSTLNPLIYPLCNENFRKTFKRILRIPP
Summary of the method: (§3)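 Guinea-pig (250–350 g) terminal ileum (H1) suspended isometrically in Krebs–Henseleit at 37 °C, aerated 95% O2–5% CO2. Cumulative histamine curves (1 nM to 1 µM) run without and with compound up to 10 µM. pKB (apparent pA2) from Furchgott's equation; pD2′ from Van Rossum's equation when antagonism was non-surmountable.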

[9] = target: Histamine H3 receptor (Cavia porcellus) (UniProt Q9JI35); assay: Antagonist activity at histamine H3 receptor in electrically-stimulated guinea pig ileum assessed as inhibition of (R)-alpha-methylhistamine-induced twitch contraction in presence of 1 uM mepyramine; assay type: functional, tissue-based
Chain of Histamine H3 receptor (Cavia porcellus) (Q9JI35 whole entry): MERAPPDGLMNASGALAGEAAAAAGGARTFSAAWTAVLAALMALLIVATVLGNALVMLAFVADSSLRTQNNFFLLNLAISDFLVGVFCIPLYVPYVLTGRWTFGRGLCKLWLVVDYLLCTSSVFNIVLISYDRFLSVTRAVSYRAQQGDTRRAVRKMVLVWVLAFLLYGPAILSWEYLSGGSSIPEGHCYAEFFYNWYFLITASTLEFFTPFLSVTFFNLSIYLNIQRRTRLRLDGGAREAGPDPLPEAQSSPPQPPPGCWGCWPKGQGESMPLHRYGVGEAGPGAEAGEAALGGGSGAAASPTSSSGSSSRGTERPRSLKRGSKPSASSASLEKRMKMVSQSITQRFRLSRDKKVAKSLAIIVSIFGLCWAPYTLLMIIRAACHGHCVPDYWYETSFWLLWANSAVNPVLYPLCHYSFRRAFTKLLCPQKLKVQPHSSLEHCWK
Summary of the method: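 Guinea-pig ileum, electrically stimulated (0.1 Hz, 1 ms, submaximal voltage). Twitch inhibition by cumulative (R)-α-methylhistamine (1 nM to 1 µM) with 1 µM mepyramine present. Compounds tested at 1 nM to 30 µM. Potency as pKB from Furchgott's equation, or as pD2′ (Van Rossum) for non-surmountable antagonism.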

Histamine H4 receptor = Histamine H4 receptor (Homo sapiens, UniProt Q9H3N8); assay: Displacement of [3H]histamine from human histamine H4 receptor expressed in SK-N-MC cells at upto 10 uM
Chain of Histamine H4 receptor (Q9H3N8 whole entry): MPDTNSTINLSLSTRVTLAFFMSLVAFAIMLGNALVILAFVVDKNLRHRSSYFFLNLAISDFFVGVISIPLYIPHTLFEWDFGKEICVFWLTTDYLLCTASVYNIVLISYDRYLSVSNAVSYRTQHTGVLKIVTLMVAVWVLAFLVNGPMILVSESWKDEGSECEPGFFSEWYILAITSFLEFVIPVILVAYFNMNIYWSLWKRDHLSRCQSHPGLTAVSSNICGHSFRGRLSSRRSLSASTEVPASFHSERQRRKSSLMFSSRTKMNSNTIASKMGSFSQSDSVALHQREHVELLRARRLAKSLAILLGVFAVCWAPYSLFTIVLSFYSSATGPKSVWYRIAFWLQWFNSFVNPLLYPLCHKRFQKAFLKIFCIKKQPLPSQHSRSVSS

[10] = target: T2, Acetylcholinesterase (Rattus norvegicus); assay: Inhibition of acetylcholinesterase in Wistar rat brain homogenate at upto 10 uM by Ellman's method; assay type: tissue-based
[11] = target: Histamine H2 receptor (Cavia porcellus) (UniProt P47747); assay: Antagonist activity at histamine H2 receptor in guinea pig atrium assessed as changes in rate of spontaneous beat at upto 10 uM; assay type: functional, tissue-based; conditions: Cardiac atrium; summary of the method: as §2
[12] = target: Histamine H1 receptor (Cavia porcellus) (UniProt P31389); assay: Antagonist activity at histamine H1 receptor in guinea pig terminal ileum; assay type: functional, tissue-based; summary of the method: as §3

Row | Compound | pKb (Histamine H3 receptor [1]) | Ki (Histamine H3 receptor [2]) [nM] | Ki (Histamine H3 receptor [3]) [nM] | Activity (SK-N-MC [4]) | Activity (SK-N-MC [5]) | inhibition [6] [%] | IC50 (Acetylcholinesterase) [nM] | Activity [7] | Activity [8] | pKb [9] | Activity (Histamine H4 receptor) | Activity [10] | Activity [11] | pKb [12]
1 | CCCN(CCC)Cc1ccc(-c2ccc(CCN3CCCCC3)cc2)cc1 | 8.82 | 3.89 | 10.7 | Not toxic | Not toxic | 80 | 6760 | inactive | inactive | 7.98 | inactive |  |  | 
2 | c1cc(-c2ccc(CN3CCCCC3)cc2)ccc1CCN1CCCCC1 | 9.28 | 2 | 8.32 | Not toxic | Not toxic | 91 | 1100 | inactive | inactive | 8.73 | inactive |  |  | 
3 | c1cc(-c2ccc(CN3CCOCC3)cc2)ccc1CN1CCCCC1 | 7.77 | 19.5 | 15.5 | Not toxic | Not toxic |  |  |  | inactive | 9.07 | inactive | inactive | inactive | 
4 | CN(C)Cc1ccc(-c2ccc(CN(C)C)cc2)cc1 | 8.17 |  |  | Not toxic | Not toxic |  |  |  | inactive | 8.46 | inactive | inactive | inactive | 
5 | c1cc(-c2ccc(CN3CCOCC3)cc2)ccc1CN1CCOCC1 | 7.67 |  |  | Not toxic | Not toxic |  |  |  | inactive |  | inactive | inactive | inactive | 
6 | c1cc(-c2ccc(CN3CCCCC3)cc2)ccc1CNC1CCCCC1 | 8.03 |  |  | Not toxic | Not toxic | 73 | 5750 | inactive | inactive | 7.59 | inactive |  |  | 
7 | CC1CCN(Cc2ccc(-c3ccc(CN4CCCCC4)cc3)cc2)CC1 | 8.64 | 2.4 | 5.75 | Not toxic | Not toxic | 93 | 1410 |  | inactive | 8.75 | inactive |  | inactive | 
8 | CCCN(CCC)Cc1ccc(-c2ccc(CN3CCCCC3)cc2)cc1 | 8.18 | 1.74 | 3.16 | Not toxic | Not toxic | 93 | 1480 |  |  | 9.12 | inactive |  | inactive | 5.48
9 | C(CCCCN1CCCCC1)CCCCN1CCCCC1 |  | 4.47 | 15.8 |  |  |  |  |  |  |  |  |  |  | 
